Holding throughout (type): functional
Assay [1] in a line: Inhibitory activity against lipid peroxidation of egg-phosphatidylcholine (PC) liposome caused by water-soluble radical initiator [2,2'-azobis(2-amidinopropane) dihydrochloride] (AAPH). In a few lines: (§1)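 Egg PC liposome peroxidation driven by water-soluble initiator AAPH (0.21 M aqueous stock, 150 µl) with sample in DMSO; 37°C for 20 min, capped tube. TBA reagent (0.375% TBA, 15% TCA, 0.25 N HCl) added, 100°C 15 min, cooled, spun; thiobarbituric acid reactive substances measured at 535 nm to give IC50.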

The nature of assay [2]: Inhibitory activity against lipid peroxidation of egg-phosphatidylcholine (PC) liposome caused by lipid-soluble radical initiator [2,2'-azobis(2,4- dimethylvaleronitrile] (AMVN). An outline of the steps:
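Egg PC liposomes (0.65 ml) incubated with sample in DMSO plus AMVN (8 mM DMSO stock) and water, 37°C, 20 min, capped tube. Stopped with thiobarbituric acid/trichloroacetic acid/HCl, heated 100°C 15 min, ice-cooled, centrifuged; TBARS in supernatant read at 535 nm. IC50 against lipid peroxidation.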

Assay [3] can be described thus: Inhibitory activity against lipid peroxidation of egg-phosphatidylcholine (PC) liposome caused by water-soluble radical initiator [2,2'-azobis(2-amidinopropane) dihydrochloride] (AAPH); strongly aggregated and precipitated the lipids, hence not eva luated. An outline of the steps:
as §1

By IC50 is commonly meant the concentration at which inhibition is half-maximal. Read a low IC50 as greater potency.

Each structure is given as a SMILES string.

In the case of `CCCCCCCCSCc1c(O)c(CSCCCCCCCC)c2c(c1O)C[C@@H](OC(=O)c1cc(O)c(O)c(O)c1)[C@@H](c1cc(O)c(O)c(O)c1)O2`, the values for the IC50 in assay [1] and in assay [2] were 7.9 µM and 60 µM, respectively.

`CCCCCCCCSCc1c(O)c(CSCCCCCCCC)c2c(c1O)[C@H](SCCCCCCCC)[C@@H](OC(=O)c1cc(O)c(O)c(O)c1)[C@@H](c1cc(O)c(O)c(O)c1)O2`: the IC50 in assay [1] amounted to 135 µM; in assay [2], 19.4 µM.

On to `O=C(O[C@@H]1Cc2c(O)cc(O)cc2O[C@@H]1c1cc(O)c(O)c(O)c1)c1cc(O)c(O)c(O)c1` [EPIGALOCATECHIN GALLATE], for which the IC50 is 20.8 µM in assay [1] and over 500 µM in assay [2].

For `C=CCSCc1c(O)c(CSCC=C)c2c(c1O)C[C@@H](OC(=O)c1cc(O)c(O)c(O)c1)[C@@H](c1cc(O)c(O)c(O)c1)O2`, the IC50 in assay [1] is 11.6 µM; in assay [2], over 500 µM.

Regarding `CCCCCCCCOC(=O)c1cc(O)c(O)c(O)c1` [OCTYL_GALLATE], the IC50 in assay [1] worked out at 18.6 µM; in assay [2] it was 188 µM.

For the compound `CCCCCCCCCCCCCCCCCCNC(=O)Oc1c(O)cc(C(=O)O[C@@H]2Cc3c(O)cc(O)cc3O[C@@H]2c2cc(O)c(O)c(O)c2)cc1O`, the IC50 in assay [1] turned out to be 24.6 µM; in assay [2], 22.1 µM.

Turning to `COC(=O)CSCc1c(O)c(CSCC(=O)OC)c2c(c1O)C[C@@H](OC(=O)c1cc(O)c(O)c(O)c1)[C@@H](c1cc(O)c(O)c(O)c1)O2`, the IC50 in assay [1] was 12 µM; in assay [2], over 500 µM.

Turning to `CCCCCCCCCCCCCCCCSCc1c(O)c(CSCCCCCCCCCCCCCCCC)c2c(c1O)C[C@@H](OC(=O)c1cc(O)c(O)c(O)c1)[C@@H](c1cc(O)c(O)c(O)c1)O2`, in assay [3], the IC50 result is recorded as “No effect”.

Take `CCCCCCCCCCCCCCCCCCSCc1c(O)c(CSCCCCCCCCCCCCCCCCCC)c2c(c1O)C[C@@H](OC(=O)c1cc(O)c(O)c(O)c1)[C@@H](c1cc(O)c(O)c(O)c1)O2`: the half-maximal inhibitory concentration (IC50) result in assay [3] is “No effect”.

On to `O=C(O[C@H]1[C@@H](c2cc(O)c(O)c(O)c2)Oc2cc(O)cc(O)c2[C@@H]1SCCO)c1cc(O)c(O)c(O)c1`, for which the IC50 in assay [1] is 20.5 µM; in assay [2], over 500 µM.

As to `O=C(O[C@@H]1Cc2c(O)c(CSCc3ccccc3)c(O)c(CSCc3ccccc3)c2O[C@@H]1c1cc(O)c(O)c(O)c1)c1cc(O)c(O)c(O)c1`, the IC50 was determined as 9.6 µM in assay [1] and 432 µM in assay [2].

For `CCCCCCCCSCc1c(O)c(CSCCCCCCCC)c2c(c1O)[C@H](SCCO)[C@@H](OC(=O)c1cc(O)c(O)c(O)c1)[C@@H](c1cc(O)c(O)c(O)c1)O2`, the IC50 in assay [1] worked out at 8.8 µM; in assay [2], 60.8 µM.

For the compound `Cc1c(C)c2c(c(C)c1O)CC[C@@](C)(CCC[C@H](C)CCC[C@H](C)CCCC(C)C)O2` [ALPHA-TOCOPHEROL], the IC50 in assay [1] was found to be 40.3 µM; in assay [2], 5.9 µM.

The record behind these values is ChEMBL document CHEMBL1131544, “Synthesis and antioxidant activity of novel amphipathic derivatives of tea polyphenol” (Bioorg Med Chem Lett, 1998).
